According to ChEMBL document CHEMBL1140918, “Candidate selection and preclinical evaluation of N-tert-butyl isoquine (GSK369796), an affordable and effective 4-aminoquinoline antimalarial for the 21st century” (J Med Chem, 2009):
Calls of active or inactive are those of the source. The calls are words filed in the database; no cut-off is given here.

Columns and labels:
Plasmodium yoelii [1] = test: Antimalarial activity as reduced parasitaemia against Plasmodium yoelii 17X infected CD1 mice (Mus musculus) after 4 days; format: functional; details: 96 h
Plasmodium yoelii [2] = test: Antimalarial activity as ED100 in peripheral blood against Plasmodium yoelii 17X infected CD1 mice (Mus musculus) after 4 days; format: functional
Heme [3] = test: Binding affinity to heme in DMSO assessed as equilibrium constant by UV-visible spectrophotometry; parameters: scale not given here
Method in brief: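 Haem titrations were run in buffered 40% DMSO so that haem stays monomeric and aggregation and μ-oxo dimer formation are minimised. Binding data were fitted mathematically to two alternative binding-process models to pick the best fit.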

Heme [4] = test: Binding affinity to heme in 20 mM SDS surfactant assessed as equilibrium constant by UV-visible spectrophotometry
Heme [5] = test: Binding affinity to heme in 50 mM SDS surfactant assessed as equilibrium constant by UV-visible spectrophotometry
Heme [6] = test: Binding affinity to heme in […] CTAB surfactant assessed as equilibrium constant by UV-visible spectrophotometry
Heme [7] = test: Binding affinity to heme in 5 mM CTAB surfactant assessed as equilibrium constant by UV-visible spectrophotometry
Heme [8] = test: Binding affinity to heme in 20 mM CTAB surfactant assessed as equilibrium constant by UV-visible spectrophotometry
Heme [9] = test: Binding affinity to heme in 1.2 mM TX-100 surfactant assessed as equilibrium constant by UV-visible spectrophotometry
Rhesus monkey = test: Toxicity in monkey assessed as increase in QTc interval; format: organism-based, Macaca mulatta; details: in vivo
Method in brief: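 Repeat-dose toxicity studies in monkeys, with QTc intervals and ECG rhythm monitored.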

[10] = target: Voltage-gated inwardly rectifying potassium channel KCNH2 (Homo sapiens, UniProt Q12809); test: Inhibition of human cloned ERG
Voltage-gated inwardly rectifying potassium channel KCNH2, sequence (Q12809 whole entry): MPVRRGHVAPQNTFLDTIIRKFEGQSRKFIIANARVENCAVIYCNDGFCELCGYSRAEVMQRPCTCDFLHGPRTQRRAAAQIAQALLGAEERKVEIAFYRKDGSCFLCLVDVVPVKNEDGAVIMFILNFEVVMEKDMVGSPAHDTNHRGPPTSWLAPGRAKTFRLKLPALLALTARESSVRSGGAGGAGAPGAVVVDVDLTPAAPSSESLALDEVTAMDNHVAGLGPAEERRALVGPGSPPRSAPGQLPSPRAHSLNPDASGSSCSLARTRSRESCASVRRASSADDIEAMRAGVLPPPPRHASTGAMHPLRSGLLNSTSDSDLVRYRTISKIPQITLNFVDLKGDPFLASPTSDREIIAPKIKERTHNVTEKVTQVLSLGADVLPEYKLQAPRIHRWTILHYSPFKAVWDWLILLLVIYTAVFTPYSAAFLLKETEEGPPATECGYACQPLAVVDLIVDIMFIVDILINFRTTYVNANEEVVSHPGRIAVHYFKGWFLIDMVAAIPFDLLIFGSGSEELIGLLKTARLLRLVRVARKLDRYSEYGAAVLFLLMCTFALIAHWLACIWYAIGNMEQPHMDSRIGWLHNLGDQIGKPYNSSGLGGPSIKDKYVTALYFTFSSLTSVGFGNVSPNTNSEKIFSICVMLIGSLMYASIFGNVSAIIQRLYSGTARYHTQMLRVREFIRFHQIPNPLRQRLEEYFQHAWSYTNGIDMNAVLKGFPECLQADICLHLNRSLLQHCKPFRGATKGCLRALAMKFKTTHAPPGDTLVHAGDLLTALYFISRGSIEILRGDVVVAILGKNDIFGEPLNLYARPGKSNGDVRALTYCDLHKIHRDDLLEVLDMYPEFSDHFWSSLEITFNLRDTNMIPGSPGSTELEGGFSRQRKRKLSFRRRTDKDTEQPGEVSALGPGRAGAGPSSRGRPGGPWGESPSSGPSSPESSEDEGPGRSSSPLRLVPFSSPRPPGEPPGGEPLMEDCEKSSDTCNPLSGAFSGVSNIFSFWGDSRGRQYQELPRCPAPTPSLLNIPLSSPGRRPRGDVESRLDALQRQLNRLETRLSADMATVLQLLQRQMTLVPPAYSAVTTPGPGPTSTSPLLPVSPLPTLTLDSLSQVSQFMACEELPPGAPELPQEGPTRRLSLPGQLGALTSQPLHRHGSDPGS

Cytochrome P450 3A4 [11] = target: T1, Cytochrome P450 3A4 (Homo sapiens, UniProt P08684); test: Inhibition of human recombinant CYP3A4 using phenyl-piperazinyl-methyl-benzyl-resofurin as substrate; format: ADME
T1 sequence (P08684 whole entry): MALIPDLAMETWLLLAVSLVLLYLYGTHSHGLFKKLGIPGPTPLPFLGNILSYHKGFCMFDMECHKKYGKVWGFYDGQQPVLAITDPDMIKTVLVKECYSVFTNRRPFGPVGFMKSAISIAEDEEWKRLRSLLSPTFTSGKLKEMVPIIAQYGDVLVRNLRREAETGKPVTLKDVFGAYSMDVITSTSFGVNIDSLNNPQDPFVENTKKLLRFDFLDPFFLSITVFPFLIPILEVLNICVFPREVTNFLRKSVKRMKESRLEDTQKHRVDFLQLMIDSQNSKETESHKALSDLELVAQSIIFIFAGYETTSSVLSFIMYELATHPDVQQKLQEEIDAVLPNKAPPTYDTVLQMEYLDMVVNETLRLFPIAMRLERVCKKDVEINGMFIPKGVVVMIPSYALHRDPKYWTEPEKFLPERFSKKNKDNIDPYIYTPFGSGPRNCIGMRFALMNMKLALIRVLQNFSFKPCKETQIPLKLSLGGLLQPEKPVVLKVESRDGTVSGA
Method in brief: (§1)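 Concentration-dependent inhibition of major human cytochrome P450 isozymes (recombinant enzymes) was tested using fluorescent probe substrates. Mean IC50 values were reported.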

Mus musculus = species: Mus musculus; test: Protein binding in mouse; format: ADME, organism-based; details: in vivo
Method in brief: (§2)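 Protein binding and blood-cell association were assessed in vitro in plasma or whole blood from preclinical species and humans.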

Plasmodium yoelii [12] = test: Antimalarial activity as reduced parasitaemia at day 4 against Plasmodium yoelii 17X infected CD1 mice (Mus musculus) at 40 mg/kg; format: functional, organism-based; parameters: dose 40 mg/kg
Method in brief: (§3)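 Standard Peters 4-day test in female age-matched CD1 mice, randomised into groups of 5. Mice were infected iv on day 0 with 6.4 × 10^6 or 10.0 × 10^6 parasites (P. berghei or P. yoelii) from infected donors. Peripheral-blood parasitaemia was read by flow cytometry at day 4 and compared with vehicle-treated groups. Doses ranged up to 40 mg/kg.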

Homo sapiens = species: Homo sapiens; test: Protein binding in human; format: ADME, organism-based; details: in vivo; method in brief: as §2
[13] = Clearance in iv and orally dosed dog blood; format: ADME, organism-based, Canis lupus familiaris; details: whole blood
Method in brief: (§4)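 Single intravenous and oral doses were given to the mouse, rat, dog and/or monkey. Drug was measured in blood to derive blood clearance, elimination half-life and % oral bioavailability.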

Cytochrome P450 2D6 = Cytochrome P450 2D6 (Homo sapiens, UniProt P10635); test: Inhibition of human recombinant CYP2D6; format: ADME; method in brief: as §1
Cytochrome P450 2D6, sequence (P10635 whole entry): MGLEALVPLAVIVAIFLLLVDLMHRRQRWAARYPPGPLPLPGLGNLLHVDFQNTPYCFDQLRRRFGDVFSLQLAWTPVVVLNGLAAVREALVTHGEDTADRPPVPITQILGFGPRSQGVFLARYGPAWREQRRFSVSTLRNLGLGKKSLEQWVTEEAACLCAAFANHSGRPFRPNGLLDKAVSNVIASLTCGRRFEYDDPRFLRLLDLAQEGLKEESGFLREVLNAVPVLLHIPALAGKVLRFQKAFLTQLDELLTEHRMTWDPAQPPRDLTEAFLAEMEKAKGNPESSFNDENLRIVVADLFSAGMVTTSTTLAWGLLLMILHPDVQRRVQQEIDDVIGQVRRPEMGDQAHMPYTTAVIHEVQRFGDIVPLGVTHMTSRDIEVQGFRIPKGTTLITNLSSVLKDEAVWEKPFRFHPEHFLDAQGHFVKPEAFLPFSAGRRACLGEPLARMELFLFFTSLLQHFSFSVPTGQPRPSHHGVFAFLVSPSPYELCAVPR

Cytochrome P450 2C19 = Cytochrome P450 2C19 (Homo sapiens, UniProt P33261); test: Inhibition of human recombinant CYP2C19; format: ADME; method in brief: as §1
Cytochrome P450 2C19, sequence (P33261 whole entry): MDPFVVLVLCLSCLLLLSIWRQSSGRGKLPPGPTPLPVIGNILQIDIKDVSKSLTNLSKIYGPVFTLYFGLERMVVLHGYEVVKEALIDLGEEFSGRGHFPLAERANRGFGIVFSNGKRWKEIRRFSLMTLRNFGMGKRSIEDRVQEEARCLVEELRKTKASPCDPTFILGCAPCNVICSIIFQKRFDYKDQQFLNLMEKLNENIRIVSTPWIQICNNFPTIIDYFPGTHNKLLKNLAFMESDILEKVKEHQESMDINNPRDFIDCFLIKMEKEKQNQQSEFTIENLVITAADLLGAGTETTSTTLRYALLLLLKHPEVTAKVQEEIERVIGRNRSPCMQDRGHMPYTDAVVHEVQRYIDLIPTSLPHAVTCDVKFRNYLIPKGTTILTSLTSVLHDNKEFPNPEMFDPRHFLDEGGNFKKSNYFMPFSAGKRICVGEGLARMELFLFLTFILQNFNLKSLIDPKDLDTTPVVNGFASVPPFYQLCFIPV

Cytochrome P450 2C8 = target: T2, Cytochrome P450 2C8 (Homo sapiens, UniProt P10632); test: Inhibition of human recombinant CYP2C8; format: ADME; method in brief: as §1
T2 sequence (P10632 whole entry): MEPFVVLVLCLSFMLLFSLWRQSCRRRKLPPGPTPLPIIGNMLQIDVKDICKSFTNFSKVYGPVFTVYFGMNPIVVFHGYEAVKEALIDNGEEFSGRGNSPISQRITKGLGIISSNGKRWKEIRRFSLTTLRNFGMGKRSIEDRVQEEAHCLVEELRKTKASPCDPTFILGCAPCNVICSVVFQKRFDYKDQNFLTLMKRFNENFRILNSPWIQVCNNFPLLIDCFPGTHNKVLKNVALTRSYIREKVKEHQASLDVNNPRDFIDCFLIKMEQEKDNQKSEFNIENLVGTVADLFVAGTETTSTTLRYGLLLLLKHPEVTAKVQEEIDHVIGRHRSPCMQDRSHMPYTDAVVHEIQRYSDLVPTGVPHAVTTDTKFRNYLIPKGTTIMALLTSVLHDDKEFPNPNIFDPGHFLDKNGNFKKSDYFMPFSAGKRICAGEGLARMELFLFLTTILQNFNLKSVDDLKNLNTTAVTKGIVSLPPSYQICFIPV

Cytochrome P450 2C9 = Cytochrome P450 2C9 (Homo sapiens, UniProt P11712); test: Inhibition of human recombinant CYP2C9; format: ADME; method in brief: as §1
Cytochrome P450 2C9, sequence (P11712 whole entry): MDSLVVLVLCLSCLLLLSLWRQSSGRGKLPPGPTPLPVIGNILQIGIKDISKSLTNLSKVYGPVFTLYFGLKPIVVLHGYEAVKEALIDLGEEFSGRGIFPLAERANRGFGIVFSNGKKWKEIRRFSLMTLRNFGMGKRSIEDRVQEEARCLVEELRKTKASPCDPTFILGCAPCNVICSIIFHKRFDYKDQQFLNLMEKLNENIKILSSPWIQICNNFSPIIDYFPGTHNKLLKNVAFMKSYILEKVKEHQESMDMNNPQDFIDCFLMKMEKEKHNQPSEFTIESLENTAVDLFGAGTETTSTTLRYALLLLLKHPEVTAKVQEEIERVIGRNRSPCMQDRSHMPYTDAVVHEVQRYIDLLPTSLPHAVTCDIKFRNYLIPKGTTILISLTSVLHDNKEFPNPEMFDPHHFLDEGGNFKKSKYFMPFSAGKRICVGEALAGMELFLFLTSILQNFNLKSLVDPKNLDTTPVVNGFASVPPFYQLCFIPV

Cytochrome P450 1A2 = target: T3, Cytochrome P450 1A2 (Homo sapiens, UniProt P05177); test: Inhibition of human recombinant CYP1A2; format: ADME; method in brief: as §1
T3 sequence (P05177 whole entry): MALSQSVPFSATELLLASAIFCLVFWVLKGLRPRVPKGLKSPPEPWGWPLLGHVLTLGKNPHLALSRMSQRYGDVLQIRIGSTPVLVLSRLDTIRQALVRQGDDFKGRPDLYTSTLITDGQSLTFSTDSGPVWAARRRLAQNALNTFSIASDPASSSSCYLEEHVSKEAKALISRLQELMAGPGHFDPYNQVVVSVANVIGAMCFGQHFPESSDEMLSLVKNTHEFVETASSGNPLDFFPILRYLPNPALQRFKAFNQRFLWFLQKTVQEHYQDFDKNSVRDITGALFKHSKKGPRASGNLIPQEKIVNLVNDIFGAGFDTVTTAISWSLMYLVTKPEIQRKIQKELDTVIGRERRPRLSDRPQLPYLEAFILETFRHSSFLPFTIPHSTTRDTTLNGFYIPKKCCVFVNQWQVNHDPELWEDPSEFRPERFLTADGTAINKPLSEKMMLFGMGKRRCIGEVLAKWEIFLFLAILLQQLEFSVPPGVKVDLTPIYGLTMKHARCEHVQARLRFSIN

Cytochrome P450 3A4 [14] = target: T1, Cytochrome P450 3A4; test: Inhibition of human recombinant CYP3A4 using […] as substrate; format: ADME
Plasmodium falciparum [15] = test: Antimalarial activity against chloroquine-sensitive Plasmodium falciparum 3D7 in human erythrocytes after 48 hrs by [3H]hypoxanthine uptake; format: functional, organism-based
Method in brief: (§5)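 P. falciparum grown in human erythrocytes in RPMI 1640 with 25 mM HEPES, 32 mM NaHCO3 and 10% human serum, gassed 3% O2/4% CO2/93% N2. Assay at 2% parasitemia, 0.5% hematocrit, drug stocks in DMSO diluted in medium, in triplicate. After 24 h at 37 °C, [3H]-hypoxanthine added and incubation continued 24 h. Scintillation counting; IC50 by probit interpolation of log dose-response, three independent experiments.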

Plasmodium falciparum [16] = test: Antimalarial activity against chloroquine-sensitive Plasmodium falciparum HB3 in human erythrocytes after 48 hrs by [3H]hypoxanthine uptake; format: functional, organism-based; method in brief: as §5
Plasmodium falciparum [17] = test: Antimalarial activity against chloroquine-resistant Plasmodium falciparum K1 in human erythrocytes after 48 hrs by [3H]hypoxanthine uptake; format: functional, organism-based; method in brief: as §5
Plasmodium berghei = test: Antimalarial activity as reduced parasitaemia against Plasmodium berghei ANKA infected CD1 mice (Mus musculus) after 4 days; format: functional; details: 96 h; method in brief: as §3
[18] = Clearance in iv and orally dosed monkey blood; format: ADME, organism-based, Macaca mulatta; details: rhesus monkey, whole blood; method in brief: as §4
[19] = Oral bioavailability in monkey; format: ADME, organism-based, Macaca mulatta; details: rhesus monkey, in vivo; method in brief: as §4
[20] = Oral bioavailability in mouse; format: ADME, organism-based; details: in vivo; method in brief: as §4
[21] = Clearance in iv and orally dosed rat blood; format: ADME, organism-based; details: whole blood; method in brief: as §4
[22] = Elimination half life in orally dosed mouse; format: ADME, organism-based; details: in vivo, po, read-out: beta t1/2 (converted); method in brief: as §4
[23] = Ratio of drug level in blood to plasma in human; format: ADME, cell-free; details: read-out: BPR
Method in brief: (§6)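 Red blood cell association measured in vitro in whole blood from the species named, alongside plasma protein binding. Read-out is the ratio of drug concentration in whole blood to that in plasma.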

Plasmodium yoelii [24] = test: Antimalarial activity as ED100 in peripheral blood at day 23 against Plasmodium yoelii 17X infected CD1 mice (Mus musculus); format: functional
[25] = Clearance in iv and orally dosed mouse blood; format: ADME, organism-based; details: whole blood; method in brief: as §4
[26] = Oral bioavailability in rat; format: ADME, organism-based; details: in vivo; method in brief: as §4
[27] = Oral bioavailability in dog; format: ADME, organism-based, Canis lupus familiaris; details: in vivo; method in brief: as §4
[28] = Elimination half life in orally dosed monkey; format: ADME, organism-based, Macaca mulatta; details: rhesus monkey, in vivo, po; read-out: beta t1/2 (converted); method in brief: as §4
[29] = Ratio of drug level in blood to plasma in dog; format: ADME, cell-free, Canis lupus familiaris; details: read-out: BPR; method in brief: as §6

Structure (SMILES) | ED50 (Plasmodium yoelii [1]) | ED90 (Plasmodium yoelii [1]) | Activity (Heme [3]) | Activity (Rhesus monkey) | IC50 [10] | IC50 (Cytochrome P450 3A4 [11]) | Activity (Mus musculus) | Activity (Plasmodium yoelii [12]) | Activity (Homo sapiens) | clearance [13] | IC50 (Cytochrome P450 2D6) | IC50 (Cytochrome P450 2C19) | IC50 (Cytochrome P450 2C8) | IC50 (Cytochrome P450 2C9) | IC50 (Cytochrome P450 1A2) | IC50 (Plasmodium falciparum [15]) | IC50 (Plasmodium falciparum [16]) | IC50 (Plasmodium falciparum [17]) | ED50 (Plasmodium berghei) | ED90 (Plasmodium berghei) | other results
CCN(CC)CCCC(C)Nc1ccnc2cc(Cl)ccc12 (configuration not stated) [CHLOROQUINE] | 3.3 mg/kg | 4.4 mg/kg | 5.3 | Toxic |  |  |  |  |  |  |  |  |  |  |  |  |  |  |  |  | Activity (Plasmodium yoelii [2]): >40 mg/kg; Activity (Heme [4]): 4.4; Activity (Heme [5]): 3.8; Activity (Heme [6]): 4; Activity (Heme [7]): 4.69; Activity (Heme [8]): 4.7; Activity (Heme [9]): 6.23
CCNCc1cc(Nc2ccnc3cc(Cl)ccc23)ccc1O [DESETHYL AMODIAQUINE] |  |  |  |  | 9.5 µM | > 100 µM | 74% | inactive | 86% |  |  |  |  |  |  |  |  |  |  |  | 
CCNCc1ccc(Nc2ccnc3cc(Cl)ccc23)cc1O [DESETHYL ISOQUINE] |  |  |  |  |  | ≥ 55 µM |  |  |  | 12 mL/min/kg | 3.4 µM | 62 µM | 23 µM | > 100 µM | 8 µM | 9.2 nM | 14.2 nM | 17.6 nM | 5.3 mg/kg | 7.3 mg/kg | IC50 (Cytochrome P450 3A4 [14]; read-out: IC50): > 100 µM; clearance [18]: 49 mL/min/kg; bioavailability [19]: 40%
CC(C)(C)NCc1ccc(Nc2ccnc3cc(Cl)ccc23)cc1O [GSK-369796] | 3.8 mg/kg | 5.4 mg/kg | 5.23 |  | 7.5 µM | > 100 µM | 93% |  | 88% | 6.3 mL/min/kg | 3 µM | 24 µM | 23 µM | ≥ 90 µM | 29 µM | 11.2 nM | 12.6 nM | 13.2 nM | 2.8 mg/kg | 4.7 mg/kg | bioavailability [20]: 100%; clearance [21]: 26 mL/min/kg; half-life [22]: 180 min; IC50 (Cytochrome P450 3A4 [14]): Active; blood plasma ratio [23]: 1.2; Activity (Plasmodium yoelii [24]): 20 mg/kg; clearance [18]: 14.5 mL/min/kg; clearance [25]: 17 mL/min/kg; bioavailability [26]: 89%; bioavailability [27]: 68%; bioavailability [19]: 100%; half-life [28]: 660 min; blood plasma ratio [29]: 15
CCCCN(CCCC)CCC(O)c1cc2c(Cl)cc(Cl)cc2c2cc(C(F)(F)F)ccc12 (configuration not stated) [HALOFANTRINE] |  |  |  | Toxic |  |  |  |  |  |  |  |  |  |  |  |  |  |  |  |  | 
CCN(CC)Cc1ccc(Nc2ccnc3cc(Cl)ccc23)cc1O [ISOQUINE] |  |  |  |  | 3.9 µM |  |  | inactive |  | 151 mL/min/kg |  |  |  |  |  | 11.6 nM | 12.6 nM | 17.6 nM | 3.7 mg/kg | 5.3 mg/kg | IC50 (Cytochrome P450 3A4 [14]): Active
